According to ChEMBL document CHEMBL4261642, “Design, synthesis, and ex vivo evaluation of a selective inhibitor for retinaldehyde dehydrogenase enzymes” (Bioorg Med Chem, 2018):
Calls of active or inactive are those of the source. No cut-off for these calls is given here.

Legend:
[1] = target: T1, Retinal dehydrogenase 2 (Homo sapiens) (UniProt O94788); experiment: Inhibition of RALDH2 (unknown origin) […] assessed as time dependence ratio (kinact/KI)
T1 sequence (whole entry): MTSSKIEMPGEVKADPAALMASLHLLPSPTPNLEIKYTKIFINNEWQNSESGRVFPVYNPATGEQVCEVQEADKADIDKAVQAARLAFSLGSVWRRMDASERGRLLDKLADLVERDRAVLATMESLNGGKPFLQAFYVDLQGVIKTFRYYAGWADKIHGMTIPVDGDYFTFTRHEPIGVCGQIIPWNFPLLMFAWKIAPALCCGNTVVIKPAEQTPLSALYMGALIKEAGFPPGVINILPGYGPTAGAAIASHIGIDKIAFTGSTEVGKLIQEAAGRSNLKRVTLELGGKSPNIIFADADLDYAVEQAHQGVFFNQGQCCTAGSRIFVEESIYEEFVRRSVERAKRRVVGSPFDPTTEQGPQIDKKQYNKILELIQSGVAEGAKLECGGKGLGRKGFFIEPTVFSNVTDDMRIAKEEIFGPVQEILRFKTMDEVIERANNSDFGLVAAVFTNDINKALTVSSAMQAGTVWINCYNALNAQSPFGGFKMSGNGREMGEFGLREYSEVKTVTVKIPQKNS

[2] = target: T2, Retinal dehydrogenase 2 (Gallus gallus) (UniProt O93344); experiment: Inhibition of N-terminal His6-tagged recombinant chick RALDH2 expressed in Escherichia coli BL21(DE3) cells at 50 nM using RAL as substrate assessed as remaining activity preincubated for 20 mins followed by compound washout by ultrafiltration and subsequent addition of substrate and measured after 30 mins in presence of NADH by fluorescence assay (reference value: 100.0 +/- 11.57%)
T2 sequence (whole entry): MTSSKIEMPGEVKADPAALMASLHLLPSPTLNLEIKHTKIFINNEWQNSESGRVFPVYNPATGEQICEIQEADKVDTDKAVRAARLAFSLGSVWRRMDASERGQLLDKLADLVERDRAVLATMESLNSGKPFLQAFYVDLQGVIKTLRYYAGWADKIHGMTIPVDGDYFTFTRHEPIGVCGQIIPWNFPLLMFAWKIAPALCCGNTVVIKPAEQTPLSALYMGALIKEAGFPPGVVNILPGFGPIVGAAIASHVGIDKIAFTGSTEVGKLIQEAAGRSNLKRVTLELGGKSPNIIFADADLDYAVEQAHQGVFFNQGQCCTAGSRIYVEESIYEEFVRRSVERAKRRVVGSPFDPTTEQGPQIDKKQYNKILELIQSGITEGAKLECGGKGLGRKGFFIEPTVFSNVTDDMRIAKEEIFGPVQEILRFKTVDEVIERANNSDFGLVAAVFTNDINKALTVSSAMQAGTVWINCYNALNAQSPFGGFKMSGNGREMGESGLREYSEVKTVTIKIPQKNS
How it was run: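 Chick RALDH2 (91 nM) pre-incubated 20 min with 0–50 nM inhibitor. Unbound inhibitor removed by ultrafiltration before adding 250 μM retinaldehyde and 4 mM NAD+, 30 min at 37°C. NADH measured fluorimetrically. Activity expressed as % of vehicle. Triplicates; one-way ANOVA with Bonferroni test.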

[3] = target: T2, Retinal dehydrogenase 2 (Gallus gallus); experiment: Inhibition of chick RALDH2 expressed in doxycycline-inducible HEK293 cells assessed as inhibition of ATRA synthesis at 1 uM after 24 hrs in presence of […]; type: cell-based
[4] = target: T3, Retinal dehydrogenase 2 (Gallus gallus, UniProt O93344); experiment: Inhibition of N-terminal His6-tagged recombinant chick RALDH2 expressed in Escherichia coli BL21(DE3) cells up to 500 nM using RAL as substrate preincubated up to 40 mins followed by substrate addition and measured after 30 mins in presence of NADH by fluorescence assay
T3 sequence (O93344 whole entry): T2 sequence (whole entry)
How it was run: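 Chick RALDH2 pre-incubated 10, 20 and 40 min with 0–500 nM inhibitor, then assayed with retinaldehyde/NAD+ by fluorimetric NADH. kobs taken from linear regression of log % activity remaining versus pre-incubation time. KI and kinact obtained by nonlinear regression of kobs versus inhibitor concentration.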

[5] = target: T2, Retinal dehydrogenase 2 (Gallus gallus); experiment: Inhibition of chick RALDH2 expressed in doxycycline-inducible HEK293 cells assessed as inhibition of ATRA synthesis at 0.05 uM after 24 hrs in presence of […]; type: cell-based
[6] = species: Gallus gallus; experiment: Inhibition of N-terminal His6-tagged recombinant chick RALDH3 expressed in Escherichia coli BL21(DE3) cells at 500 nM using RAL as substrate assessed as Km preincubated for 20 mins followed by substrate addition and measured after 30 mins in presence of NADH by fluorescence assay (reference value: 84.45 +/- 30.99 microM)
[7] = tested on: HEK293; experiment: Cytotoxicity against doxycycline-inducible chicken RALDH2 expressing HEK293 cells by measuring DNA content after 24 hrs in presence of proteinase K by Pico-green dye-based fluorescence assay; type: functional, cell-based; settings: Homo sapiens, HEK293, 24 h
How it was run: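 Doxycycline-induced (Dox)RALDH2-eGFP HEK293 cells treated with compound in low-serum DMEM. Homogenate aliquots taken before ultracentrifugation were digested with proteinase K (0.05% w/v in 10 mM EDTA, 0.1 M sodium phosphate pH 6.5) at 60°C overnight. DNA measured by PicoGreen fluorescence. Toxicity curves span 0.01–50 μM over 24 h. Two experiments, n = 5 per concentration.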

[8] = target: T2, Retinal dehydrogenase 2 (Gallus gallus); experiment: Inhibition of RALDH2 in living intact choroid isolated from normal chick eyes assessed as inhibition of ATRA synthesis after 24 hrs in presence of retinaldehyde and NAD+
[9] = target: T3, Retinal dehydrogenase 2; experiment: Inhibition of RALDH2 in choroidal cytosol fraction from 4 day recovering chick assessed as inhibition of ATRA synthesis pre-incubated for 20 mins followed by […] addition and measured after 30 mins by HPLC analysis
[10] = target: T3, Retinal dehydrogenase 2; experiment: Inhibition of N-terminal His6-tagged recombinant chick RALDH2 expressed in Escherichia coli BL21(DE3) cells using RAL as substrate preincubated for 20 mins followed by substrate addition and measured after 30 mins in presence of NADH by fluorescence assay
How it was run: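 Purified His-tagged recombinant enzyme in dialysis buffer with 2 mM DTT. Amounts were chick RALDH1 2 μg (0.358 μM), chick RALDH2 0.5 μg (0.091 μM), chick RALDH3 2 μg (0.355 μM) and human RALDH2 1 μg (0.176 μM). Enzyme pre-incubated 20 min at 37°C with 0–10 μM inhibitor in DMSO. Reaction started with final 4 mM NAD+ in pyrophosphate pH 8.2 buffer plus 250 μM retinaldehyde, 30 min at 37°C. NADH read fluorimetrically (Ex/Em 540/590) against a standard curve. Triplicates, 3–5 experiments.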

[11] = target: T2, Retinal dehydrogenase 2 (Gallus gallus); experiment: Inhibition of RALDH2 in choroidal cytosol fraction from control chick assessed as inhibition of ATRA synthesis at 0.1 to 6 uM pre-incubated for 20 mins followed by […] addition and measured after 30 mins by HPLC analysis

kinact/KI [1]: 1550 to 233000 M⁻¹ s⁻¹ | Activity [2]: 23% | inhibition [3]: 92% | Ki [4]: 128 nM | inhibition [5]: 42% | inhibition [8]: inactive | IC50 [9]: 53.6 nM | IC50 [10]: 55 nM | inhibition [11]: 92 to 99%
Compound: CC1=C(/C=C/C(C)=C/C=C/C(C)=C/C(=O)C(Cl)Cl)C(C)(C)CCC1
Km [6]: 26.9 µM | IC50 [7]: 2940 nM
